Screens from PubChem.
The entries come from a sample that favours hits as a whole.
INS promoter act: TRM-6 insulin promoter activation. activation, % at 2 µM. 130,000 tested, 0.81% active. TRM-6 cells, insulin promoter eGFP reporter, imaging; plate-scaled: unstimulated 0, stimulated control 100;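 active = activation at 2 µM above a set limit, confirmed on inspection of the cell images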;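 note: share of cells whose green reporter signal exceeds an intensity cutoff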
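Test system: human fetal islet-derived TRM-6 cells with tamoxifen-inducible insulin promoter–eGFP reporter; schedule: overnight tamoxifen, then two-day compound incubation at 37 °C; measured by: high-content imaging of fixed cells with Hoechst nuclear stain; evaluation: percent cells above green-intensity threshold, converted to percent activation versus plate controls; control set: stimulated and unstimulated wells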
Hits are given with their value; . = inactive; [ ] = dose if it differs, or a comment.

SMILES	INS promoter act
CCOc1cc(NS(=O)(=O)c2ccccc2)c(OCC)cc1NC(=O)c1ccco1	.
COc1ccc(-n2ncc3c(NCCCn4ccnc4)ncnc32)cc1	.
Cc1cccc(-c2nnc(SCc3ccc(C#N)cc3)n2Cc2ccco2)c1	.
CCOC(=O)c1ccccc1NC(=O)c1ccc(NS(C)(=O)=O)cc1	.
CC(=O)Nc1ccc(NC(=O)CN(c2cccc([N+](=O)[O-])c2)S(C)(=O)=O)cc1	.
C=CCSc1nnc(NC(=O)CSc2ccccn2)s1	425
O=S(=O)(c1ccccc1)N1CC=C(c2ccccc2)CC1	.
O=C(COC(=O)C1CC(O)CN1S(=O)(=O)c1ccc(Cl)cc1)c1cccc(Cl)c1 (configuration not stated)	.
CCNc1nc(NCC)nc(N(C)N)n1	.
O=C1c2ccccc2C(=O)N1CCC(=O)N1CCc2ccccc21	.
O=C(Nc1ccc(Cl)cc1C(=O)N1CCOCC1)c1cccc([N+](=O)[O-])c1	.
CCCC(=O)Nc1ccc(N2CCN(C(=O)c3ccccc3C)CC2)cc1	443.8
Cc1ccnc(NC(=O)C2CCN(S(=O)(=O)c3cccc4nsnc34)CC2)c1	125
O=C(Cc1nc(-c2ccc([N+](=O)[O-])cc2)cs1)Nc1ccccc1	193
CCCN1C(=O)c2ccc(C(=O)NCc3ccco3)cc2C1=O	.
CCCCC(=O)Nc1ccc(C(=O)Nc2ccc3c(c2)OCO3)cc1	475
O=C(CCCN1C(=O)c2ccccc2C1=O)NC1=NCCS1	.
CCOC(=O)C1CCCN(C2CC(=O)N(c3ccccc3)C2=O)C1 (configuration not stated)	.
CCOC(=O)C1CCCN(C(=O)c2ccc(C)c([N+](=O)[O-])c2)C1 (configuration not stated)	.
O=C(c1ccc(N2C(=O)C3C4c5ccccc5C(c5ccccc54)C3C2=O)cc1)N1CCOCC1 (configuration not stated)	.
COc1cc(NC(=O)c2ccc3c(c2)OCCO3)ccc1NC(=O)c1cccs1	.
O=S(=O)(c1ccccc1)N1CCN(c2nc3ccccc3s2)CC1	.
Clc1ccccc1Cn1nnc(-c2cccs2)n1	569
N#C/C(=C/c1ccc(N2CCCCCC2)o1)c1cccc(F)c1	.
CCOc1ccc(/C=N/Nc2nc(N3CCCC3)nc(N3CCCC3)n2)cc1OC	.
SMILES	INS promoter act
COC(=O)c1cc(C(=O)Nc2cc(C)ccn2)cc([N+](=O)[O-])c1	.
COc1ccc(NC(=O)C2CCCCN2CC(=O)OCc2ccccc2)cc1OC (configuration not stated)	.
CC(C(=O)OCC(=O)Nc1cccc(S(=O)(=O)N2CCOCC2)c1)N1C(=O)c2ccccc2C1=O (configuration not stated)	.
COC(=O)CCC(=O)NN1C(=O)c2ccccc2C1=O	.
CC1CCN(Cc2c(O)ccc3c2O/C(=C\c2ccco2)C3=O)CC1	486
COc1ccc(NC(=O)c2cc(Cl)ccc2NC(=O)c2ccco2)c(OC)c1	.
CC(C)(C)Cc1nc(-c2ccc(Cl)cc2)no1	.
COc1ccc(N2CCN(c3ncccn3)CC2)cc1	.
CN(Cc1ccco1)S(=O)(=O)c1ccc2c(c1)CCN2C(=O)CCC(=O)O	.
COc1ccc(CCNC(=O)CSc2ncn[nH]2)cc1	.
CCn1c(CC(=O)Nc2ccc(C)cc2)nnc1SCC(=O)N1CCN(c2ccccc2)CC1	.
CCOC(=O)c1cc2sc(C)cc2n1CC(=O)N(CC)CC	.
O=C(Nc1cccc(S(=O)(=O)N2CCOCC2)c1)[C@@H]1CCCN1S(=O)(=O)c1ccc(Cl)cc1	.
COc1ccc(C(=O)NCCSCc2ccccc2)cc1OC	.
O=C(NCc1ccccc1)N1CCN(c2ccc(F)cc2)CC1	.
O=C(CCc1ccccc1)NNC(=S)Nc1ccc(F)cc1	.
Clc1ccc(-c2nc(N3CCCCC3)nc3ccccc23)cc1	.
CCOc1cc(S(=O)(=O)n2nc(C)cc2C)ccc1F	.
O=C(CSc1nnnn1C1CCCC1)Nc1cccc(NC(=O)c2ccco2)c1	830
Cc1ccc(C(=O)NNC2CC(=O)N(c3ccc4c(c3)OCCO4)C2=O)cc1 (configuration not stated)	.
O=C1/C(=C/c2ccco2)CCc2ccccc21	.
Cn1c(SCC(=O)Nc2ccccc2[N+](=O)[O-])nnc1C(F)(F)F	.
Cc1ccc(O)c(C(=O)c2cc(C#N)c3nc4ccccc4n3c2)c1	.
CCCCCC1CC(CC(=O)Nc2ccc([N+](=O)[O-])cc2)C(=O)O1 (configuration not stated)	.
Clc1ccccc1-c1nnc2sc(-c3cccs3)nn12	.
SMILES	INS promoter act
CCCS(=O)(=O)N1CCN=C1SCc1ccc(C)cc1	.
S=c1[nH]nc(COc2ccc3ccccc3c2)o1	.
COc1cc(CNCc2cccs2)ccc1OCC(N)=O	.
Brc1ccc(-c2nnc(-c3cccnc3)c3conc23)cc1	.
COc1ccc(N2CCN(Cc3nc4ccccc4c(=O)[nH]3)CC2)cc1	579
CCOC(=O)CNC(=O)C(CC(C)C)NC(=O)C1CCCCC1 (configuration not stated)	.
N#Cc1cnn2c(N)c(-c3ccc(Cl)cc3)cnc12	.
O=C(/C=C/c1ccc(F)cc1)c1ccccc1Br	.
Cc1ccc(NC(=S)N2CCN(Cc3ccccc3)CC2)c(C)c1	.
Cc1ccc(SCC(=O)NN2C(=O)c3ccccc3C2=O)cc1	.
Cn1c(Nn2cnnc2)nc2ccccc21	121
O=C(c1ccco1)N1CCN(S(=O)(=O)Cc2ccc(Cl)cc2)CC1	420.0
Nc1nnc(Cc2ccc(Cl)cc2Cl)s1	97.1
COc1ccc(-c2c(C#N)c(N)nc3c2CCCC3)cc1OC	.
COc1ccc(C2(O)CC3CCC(C2)N3c2nc(C)cc(C)c2C#N)cc1 (configuration not stated)	.
CS(=O)(=O)N(CC(=O)Nc1ccccc1C(=O)N1CCOCC1)c1ccccc1	.
COCCNC(=O)CN(C(=O)c1ccc(N2CCCC2)nc1)c1ccccc1	772.7
CC(=O)Nc1ccc(Oc2ncccn2)c(Cl)c1	.
OCC1(Cc2ccccc2)CCCN(Cc2cnn(-c3ccccc3)c2)C1 (configuration not stated)	.
CCCS(=O)(=O)c1c(S(=O)(=O)CCC)c2cc(-c3ccncc3)ccn2c1C(=O)OC	379
CC(C)CC(=O)n1sc(NC(=O)c2ccccc2)nc1=O	.
C=C1C(O)C[C@H]2C(=C)CCC3[C@H](OC(=O)[C@]3(O)CO)[C@@H]12 (some centres not stated)	275
CCN(CC)CCCN1C(=O)C(O)=C(C(C)=O)C1c1cccc(OC)c1 (configuration not stated)	.
CCc1ccc(NC(=S)NCC2CCCN2CC)cc1 (configuration not stated)	.
O=C(COC(=O)c1ccc(Sc2ccccc2)c([N+](=O)[O-])c1)NC1CCCc2ccccc21 (configuration not stated)	.
Cc1c(N=C/C=C2/N(C)c3ccccc3C2(C)C)c(=O)n(-c2ccccc2)n1C	.
O=C(Cc1ccccc1)N1CCN(C(=O)c2ccco2)CC1	528.6
COCCNC(=O)C(C)Oc1ccc(Cl)cc1Cl (configuration not stated)	.
CCOC(=O)C(C)Sc1ncc(-c2ccccc2)cn1 (configuration not stated)	.
CCc1cc(CNC(=O)CCc2nnc(Cc3cccc(C)c3)o2)on1	.
